Test results reported in ChEMBL document CHEMBL4118021, “Studies of TAK1-centered polypharmacology with novel covalent TAK1 inhibitors” (Bioorg Med Chem, 2017).
Calls of active or inactive are those of the source.

Tests used:
Type in all cases: cell-based
[1] = target: Y-box-binding protein 1 (Homo sapiens) (UniProt P67809); assay: Binding affinity to YBX1 in human NCI-H23 cells at 1 uM by mass spectrometry based pull down assay
[2] = target: Calcyclin-binding protein (Homo sapiens) (UniProt Q9HB71); assay: Binding affinity to CACYBP in human NCI-H23 cells at 1 uM by mass spectrometry based pull down assay
[3] = target: Small ribosomal subunit protein mS29 (Homo sapiens) (UniProt P51398); assay: Binding affinity to DAP3 in human NCI-H23 cells at 1 uM by mass spectrometry based pull down assay
[4] = target: Thioredoxin (Homo sapiens) (UniProt P10599); assay: Binding affinity to TXN in human NCI-H23 cells at 1 uM by mass spectrometry based pull down assay
Sequence of Thioredoxin (Homo sapiens) (P10599 whole entry): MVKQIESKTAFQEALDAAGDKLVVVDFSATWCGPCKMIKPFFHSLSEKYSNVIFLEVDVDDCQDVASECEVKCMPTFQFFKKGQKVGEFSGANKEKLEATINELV

[5] = target: Bridging integrator 3 (Homo sapiens) (UniProt Q9NQY0); assay: Binding affinity to BIN3 in human NCI-H23 cells at 1 uM by mass spectrometry based pull down assay
Sequence of Bridging integrator 3 (Homo sapiens) (Q9NQY0 whole entry, the tested form may be a part): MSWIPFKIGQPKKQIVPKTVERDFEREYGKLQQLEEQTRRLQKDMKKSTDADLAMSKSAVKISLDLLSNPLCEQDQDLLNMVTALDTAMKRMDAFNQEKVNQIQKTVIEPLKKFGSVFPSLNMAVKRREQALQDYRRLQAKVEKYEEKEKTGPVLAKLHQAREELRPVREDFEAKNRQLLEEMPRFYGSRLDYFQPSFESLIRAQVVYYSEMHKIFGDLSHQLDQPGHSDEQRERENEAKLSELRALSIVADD

[6] = target: Transmembrane emp24 domain-containing protein 10 (Homo sapiens) (UniProt P49755); assay: Binding affinity to TMED10 in human NCI-H23 cells at 1 uM by mass spectrometry based pull down assay
Sequence of Transmembrane emp24 domain-containing protein 10 (Homo sapiens) (P49755 whole entry, the tested form may be a part): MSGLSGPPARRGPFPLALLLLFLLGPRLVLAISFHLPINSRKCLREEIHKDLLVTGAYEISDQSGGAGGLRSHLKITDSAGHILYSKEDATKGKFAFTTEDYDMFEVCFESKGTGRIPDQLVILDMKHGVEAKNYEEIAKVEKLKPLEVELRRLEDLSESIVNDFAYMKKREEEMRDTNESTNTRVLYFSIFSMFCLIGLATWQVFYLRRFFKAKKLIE

[7] = target: Thioredoxin reductase 1, cytoplasmic (Homo sapiens) (UniProt Q16881); assay: Binding affinity to TXNRD1 in human NCI-H23 cells at 1 uM by mass spectrometry based pull down assay
Sequence of Thioredoxin reductase 1, cytoplasmic (Homo sapiens) (Q16881 whole entry): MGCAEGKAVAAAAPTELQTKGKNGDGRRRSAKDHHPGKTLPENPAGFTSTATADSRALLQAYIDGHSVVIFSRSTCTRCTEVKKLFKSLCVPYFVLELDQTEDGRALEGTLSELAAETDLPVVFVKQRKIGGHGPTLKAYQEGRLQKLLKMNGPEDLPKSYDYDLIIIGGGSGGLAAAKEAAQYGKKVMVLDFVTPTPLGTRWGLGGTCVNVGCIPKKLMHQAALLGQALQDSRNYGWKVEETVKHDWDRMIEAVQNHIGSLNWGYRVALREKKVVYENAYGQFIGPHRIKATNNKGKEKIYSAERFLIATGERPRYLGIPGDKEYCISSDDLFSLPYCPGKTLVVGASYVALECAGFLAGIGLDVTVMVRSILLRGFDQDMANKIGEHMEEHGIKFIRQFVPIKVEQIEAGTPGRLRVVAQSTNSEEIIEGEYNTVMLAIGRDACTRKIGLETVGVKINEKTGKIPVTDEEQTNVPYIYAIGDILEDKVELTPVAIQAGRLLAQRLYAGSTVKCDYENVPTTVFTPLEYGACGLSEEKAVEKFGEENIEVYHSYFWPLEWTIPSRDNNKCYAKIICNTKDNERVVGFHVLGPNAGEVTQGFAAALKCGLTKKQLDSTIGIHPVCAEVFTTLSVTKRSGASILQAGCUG

[8] = target: Melanoma-associated antigen 4 (Homo sapiens) (UniProt P43358); assay: Binding affinity to MAGEA4 in human NCI-H23 cells at 1 uM by mass spectrometry based pull down assay
Sequence of Melanoma-associated antigen 4 (Homo sapiens) (P43358 whole entry): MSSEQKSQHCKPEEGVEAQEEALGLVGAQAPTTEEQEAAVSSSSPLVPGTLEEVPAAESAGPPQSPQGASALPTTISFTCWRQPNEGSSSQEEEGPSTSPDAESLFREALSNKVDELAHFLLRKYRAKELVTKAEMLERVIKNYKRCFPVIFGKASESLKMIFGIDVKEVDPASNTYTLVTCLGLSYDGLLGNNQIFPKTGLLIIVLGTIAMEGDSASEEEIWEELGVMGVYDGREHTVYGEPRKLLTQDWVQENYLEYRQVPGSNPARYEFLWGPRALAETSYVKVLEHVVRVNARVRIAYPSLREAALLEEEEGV

[9] = target: AP2-associated protein kinase 1 (Homo sapiens) (UniProt Q2M2I8); assay: Binding affinity to AAK1 in human NCI-H23 cells at 1 uM by mass spectrometry based pull down assay
Sequence of AP2-associated protein kinase 1 (Homo sapiens) (Q2M2I8 whole entry, looked up): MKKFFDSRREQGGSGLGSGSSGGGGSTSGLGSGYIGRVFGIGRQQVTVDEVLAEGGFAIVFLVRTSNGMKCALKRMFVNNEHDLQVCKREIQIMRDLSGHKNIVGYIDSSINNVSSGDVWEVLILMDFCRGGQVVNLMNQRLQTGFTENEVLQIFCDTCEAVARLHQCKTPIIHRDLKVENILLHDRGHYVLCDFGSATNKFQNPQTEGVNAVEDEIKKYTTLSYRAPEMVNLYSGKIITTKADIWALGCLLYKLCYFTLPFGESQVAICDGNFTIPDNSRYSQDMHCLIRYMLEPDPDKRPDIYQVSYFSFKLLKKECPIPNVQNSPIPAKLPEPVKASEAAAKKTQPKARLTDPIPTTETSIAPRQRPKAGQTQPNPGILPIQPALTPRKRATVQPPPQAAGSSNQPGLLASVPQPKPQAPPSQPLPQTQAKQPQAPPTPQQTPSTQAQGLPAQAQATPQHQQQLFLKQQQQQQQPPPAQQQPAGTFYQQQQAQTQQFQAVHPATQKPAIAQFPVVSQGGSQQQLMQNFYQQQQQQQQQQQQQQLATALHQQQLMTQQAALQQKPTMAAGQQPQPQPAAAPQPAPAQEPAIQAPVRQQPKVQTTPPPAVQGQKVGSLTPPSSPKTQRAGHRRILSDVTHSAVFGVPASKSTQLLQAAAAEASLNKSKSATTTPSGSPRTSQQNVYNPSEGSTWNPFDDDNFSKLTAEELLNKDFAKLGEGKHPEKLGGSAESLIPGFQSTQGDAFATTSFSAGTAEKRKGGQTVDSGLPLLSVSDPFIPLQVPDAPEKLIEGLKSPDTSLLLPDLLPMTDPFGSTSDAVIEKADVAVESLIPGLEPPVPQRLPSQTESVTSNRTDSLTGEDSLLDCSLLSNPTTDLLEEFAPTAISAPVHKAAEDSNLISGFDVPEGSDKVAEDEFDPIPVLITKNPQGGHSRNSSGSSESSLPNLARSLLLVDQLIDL
Outline: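 NCI-H23 or NCI-H358 cells were grown and lysed. Lysates were incubated overnight at 4 °C with 1 μM biotinylated covalent probe or DMSO, then pulled down on streptavidin beads. Proteins were run on polyacrylamide gels and stained with Coomassie. Bands were excised, digested and identified by mass spectrometry.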

[10] = target: T1, Dual specificity mitogen-activated protein kinase kinase 6 (Homo sapiens) (UniProt P52564); assay: Binding affinity to MAP2K6 in human NCI-H23 cells at 1 uM by mass spectrometry based pull down assay
T1 sequence (whole entry): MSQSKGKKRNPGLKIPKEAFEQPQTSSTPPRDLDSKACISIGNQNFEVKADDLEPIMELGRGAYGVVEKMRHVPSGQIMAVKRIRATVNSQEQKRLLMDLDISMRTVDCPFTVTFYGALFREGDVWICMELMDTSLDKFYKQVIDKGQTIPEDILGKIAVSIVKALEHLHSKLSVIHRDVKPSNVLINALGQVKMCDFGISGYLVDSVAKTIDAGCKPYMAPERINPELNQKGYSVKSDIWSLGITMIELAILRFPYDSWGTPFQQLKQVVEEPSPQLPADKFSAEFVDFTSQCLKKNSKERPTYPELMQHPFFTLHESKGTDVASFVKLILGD

[11] = target: Acylamino-acid-releasing enzyme (Homo sapiens) (UniProt P13798); assay: Binding affinity to APEH in human NCI-H358 cells at 1 uM by mass spectrometry based pull down assay
Sequence of Acylamino-acid-releasing enzyme (Homo sapiens) (P13798 whole entry): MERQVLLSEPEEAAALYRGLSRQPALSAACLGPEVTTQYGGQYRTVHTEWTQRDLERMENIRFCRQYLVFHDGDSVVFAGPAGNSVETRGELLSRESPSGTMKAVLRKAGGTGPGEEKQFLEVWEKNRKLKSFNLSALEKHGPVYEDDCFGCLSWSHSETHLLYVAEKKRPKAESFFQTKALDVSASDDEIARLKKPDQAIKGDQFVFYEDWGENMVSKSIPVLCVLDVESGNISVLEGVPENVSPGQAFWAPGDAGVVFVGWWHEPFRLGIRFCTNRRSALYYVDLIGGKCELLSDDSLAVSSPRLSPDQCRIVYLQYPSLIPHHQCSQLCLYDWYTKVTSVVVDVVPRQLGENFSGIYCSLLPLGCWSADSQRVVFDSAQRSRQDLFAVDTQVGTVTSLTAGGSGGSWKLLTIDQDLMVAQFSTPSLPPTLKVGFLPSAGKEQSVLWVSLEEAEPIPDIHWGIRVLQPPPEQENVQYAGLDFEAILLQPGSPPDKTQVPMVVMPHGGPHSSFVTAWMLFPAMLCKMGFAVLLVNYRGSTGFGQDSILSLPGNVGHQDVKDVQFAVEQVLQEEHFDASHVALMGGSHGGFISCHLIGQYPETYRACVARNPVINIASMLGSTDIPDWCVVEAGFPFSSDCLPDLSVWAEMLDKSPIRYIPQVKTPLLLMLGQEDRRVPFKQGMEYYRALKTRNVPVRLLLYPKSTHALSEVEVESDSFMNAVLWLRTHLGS

[12] = target: T2, Dual specificity mitogen-activated protein kinase kinase 5 (Homo sapiens) (UniProt Q13163); assay: Binding affinity to MAP2K5 in human NCI-H358 cells at 1 uM by mass spectrometry based pull down assay
T2 sequence (whole entry): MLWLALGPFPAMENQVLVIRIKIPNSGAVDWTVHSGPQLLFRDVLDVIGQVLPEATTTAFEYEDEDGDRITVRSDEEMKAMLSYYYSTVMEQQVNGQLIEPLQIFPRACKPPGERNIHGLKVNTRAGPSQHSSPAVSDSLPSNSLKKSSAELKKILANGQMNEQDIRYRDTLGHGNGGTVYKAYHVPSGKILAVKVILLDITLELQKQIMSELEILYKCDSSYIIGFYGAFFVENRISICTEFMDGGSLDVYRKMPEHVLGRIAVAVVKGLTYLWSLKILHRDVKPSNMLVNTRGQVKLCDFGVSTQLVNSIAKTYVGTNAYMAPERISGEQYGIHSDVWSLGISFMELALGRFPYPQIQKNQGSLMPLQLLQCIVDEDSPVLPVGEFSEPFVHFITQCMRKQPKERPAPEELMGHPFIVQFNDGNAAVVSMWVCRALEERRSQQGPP

[13] = target: Glycogen phosphorylase, brain form (Homo sapiens) (UniProt P11216); assay: Binding affinity to PYGB in human NCI-H358 cells at 1 uM by mass spectrometry based pull down assay
Sequence of Glycogen phosphorylase, brain form (Homo sapiens) (P11216 whole entry): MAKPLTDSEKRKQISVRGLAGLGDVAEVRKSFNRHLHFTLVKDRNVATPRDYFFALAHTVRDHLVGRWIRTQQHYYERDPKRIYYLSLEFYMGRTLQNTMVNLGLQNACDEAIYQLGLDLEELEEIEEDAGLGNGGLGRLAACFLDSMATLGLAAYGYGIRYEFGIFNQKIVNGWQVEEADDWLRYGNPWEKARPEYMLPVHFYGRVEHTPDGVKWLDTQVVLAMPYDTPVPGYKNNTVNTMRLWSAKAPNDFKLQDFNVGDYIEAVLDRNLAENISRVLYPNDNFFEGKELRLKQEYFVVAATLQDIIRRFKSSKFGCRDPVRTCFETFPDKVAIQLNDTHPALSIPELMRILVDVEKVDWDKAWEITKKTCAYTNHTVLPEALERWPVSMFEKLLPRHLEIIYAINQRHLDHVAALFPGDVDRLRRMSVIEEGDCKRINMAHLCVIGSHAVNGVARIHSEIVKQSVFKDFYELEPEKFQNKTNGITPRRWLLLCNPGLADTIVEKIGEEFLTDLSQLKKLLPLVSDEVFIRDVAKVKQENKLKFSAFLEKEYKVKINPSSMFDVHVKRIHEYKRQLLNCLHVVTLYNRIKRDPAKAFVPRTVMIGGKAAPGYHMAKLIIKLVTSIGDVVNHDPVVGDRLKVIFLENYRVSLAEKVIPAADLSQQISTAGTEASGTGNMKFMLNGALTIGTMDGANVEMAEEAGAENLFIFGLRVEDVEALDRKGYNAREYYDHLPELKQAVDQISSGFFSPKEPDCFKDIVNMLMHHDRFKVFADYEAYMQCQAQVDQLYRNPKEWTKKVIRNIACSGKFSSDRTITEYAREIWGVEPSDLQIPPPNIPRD

[14] = target: Mitochondrial import inner membrane translocase subunit TIM50 (Homo sapiens) (UniProt Q3ZCQ8); assay: Binding affinity to TIMM50 in human NCI-H358 cells at 1 uM by mass spectrometry based pull down assay
Sequence of Mitochondrial import inner membrane translocase subunit TIM50 (Homo sapiens) (Q3ZCQ8 whole entry): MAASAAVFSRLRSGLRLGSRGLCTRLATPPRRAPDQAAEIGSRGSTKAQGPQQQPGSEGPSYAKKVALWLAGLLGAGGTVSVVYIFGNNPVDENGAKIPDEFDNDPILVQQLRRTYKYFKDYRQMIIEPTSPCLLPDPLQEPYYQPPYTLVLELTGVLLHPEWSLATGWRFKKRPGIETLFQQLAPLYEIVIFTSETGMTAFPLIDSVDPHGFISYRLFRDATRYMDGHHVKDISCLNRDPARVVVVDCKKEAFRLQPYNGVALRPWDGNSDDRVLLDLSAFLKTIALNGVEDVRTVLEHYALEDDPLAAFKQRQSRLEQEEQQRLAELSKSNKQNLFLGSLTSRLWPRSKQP

[15] = target: 80S Ribosome (Homo sapiens) (UniProt P08865+P42677+P62753+P15880+P23396+P61247+P62701+P22090+P46782+P62081+P62241+P46781+P46783+P62280+P25398+P62277+P62263+P62841+P62244+P62249+P08708+P62269+P39019+P60866+P63220+P62266+P62847+P62851+P62854+P62979+P62857+P62273+P62861+P39023+P36578+P46777+Q02878+P18124+P62424+P62917+P32969+P27635+P62906+P62913+P30050+P26373+P40429+P50914+P61313+P18621+Q07020+Q02543+P84098+P46778+P35268+P62829+P62750+P83731+P61254+P61353+P46776+P46779+P47914+P62888+P62899+P62910+P49207+P42766+P18077+Q9Y3U8+P83881+P61927+P61513+P63173+P62891+P62945+P05388+P05386); assay: Binding affinity to RPS2 in human NCI-H358 cells at 1 uM by mass spectrometry based pull down assay

Measured: Activity

Sequence of Y-box-binding protein 1 (Homo sapiens) (P67809 whole entry): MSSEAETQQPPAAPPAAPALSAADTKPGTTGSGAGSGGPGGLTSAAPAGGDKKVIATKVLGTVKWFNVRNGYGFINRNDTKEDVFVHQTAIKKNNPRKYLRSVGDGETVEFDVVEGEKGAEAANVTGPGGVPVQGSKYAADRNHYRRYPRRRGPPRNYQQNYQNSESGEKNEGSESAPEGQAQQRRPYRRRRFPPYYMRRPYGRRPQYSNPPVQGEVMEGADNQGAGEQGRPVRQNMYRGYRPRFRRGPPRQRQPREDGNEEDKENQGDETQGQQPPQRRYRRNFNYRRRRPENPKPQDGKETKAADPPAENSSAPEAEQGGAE

C=CC(=O)Nc1ccccc1Nc1nc(Nc2ccc(N3CCN(CCOCCOCCOCCNC(=O)CCCC[C@@H]4SC[C@@H]5NC(=O)N[C@@H]54)CC3)cc2)ncc1Cl
active: all assays above
